Test [1] is described as follows: Binding affinity to voltage-gated sodium channel in rat brain synaptosomal membranes. Format: cell membranes.
The species entered for another test is Rattus norvegicus. The test can be described thus: Binding affinity to voltage-gated sodium channel in rat brain synaptosomal membranes relative to control. In kind it is cell membranes.
In test [2] the target is Sodium channel protein type 2 subunit alpha (Rattus norvegicus, UniProt P04775). The test is described as follows: Inhibition of rat brain voltage-gated sodium channel subunit alpha Nav1.2-mediated current expressed in CHO cells. In kind it is cell-based.
Sodium channel protein type 2 subunit alpha, sequence (P04775 whole entry): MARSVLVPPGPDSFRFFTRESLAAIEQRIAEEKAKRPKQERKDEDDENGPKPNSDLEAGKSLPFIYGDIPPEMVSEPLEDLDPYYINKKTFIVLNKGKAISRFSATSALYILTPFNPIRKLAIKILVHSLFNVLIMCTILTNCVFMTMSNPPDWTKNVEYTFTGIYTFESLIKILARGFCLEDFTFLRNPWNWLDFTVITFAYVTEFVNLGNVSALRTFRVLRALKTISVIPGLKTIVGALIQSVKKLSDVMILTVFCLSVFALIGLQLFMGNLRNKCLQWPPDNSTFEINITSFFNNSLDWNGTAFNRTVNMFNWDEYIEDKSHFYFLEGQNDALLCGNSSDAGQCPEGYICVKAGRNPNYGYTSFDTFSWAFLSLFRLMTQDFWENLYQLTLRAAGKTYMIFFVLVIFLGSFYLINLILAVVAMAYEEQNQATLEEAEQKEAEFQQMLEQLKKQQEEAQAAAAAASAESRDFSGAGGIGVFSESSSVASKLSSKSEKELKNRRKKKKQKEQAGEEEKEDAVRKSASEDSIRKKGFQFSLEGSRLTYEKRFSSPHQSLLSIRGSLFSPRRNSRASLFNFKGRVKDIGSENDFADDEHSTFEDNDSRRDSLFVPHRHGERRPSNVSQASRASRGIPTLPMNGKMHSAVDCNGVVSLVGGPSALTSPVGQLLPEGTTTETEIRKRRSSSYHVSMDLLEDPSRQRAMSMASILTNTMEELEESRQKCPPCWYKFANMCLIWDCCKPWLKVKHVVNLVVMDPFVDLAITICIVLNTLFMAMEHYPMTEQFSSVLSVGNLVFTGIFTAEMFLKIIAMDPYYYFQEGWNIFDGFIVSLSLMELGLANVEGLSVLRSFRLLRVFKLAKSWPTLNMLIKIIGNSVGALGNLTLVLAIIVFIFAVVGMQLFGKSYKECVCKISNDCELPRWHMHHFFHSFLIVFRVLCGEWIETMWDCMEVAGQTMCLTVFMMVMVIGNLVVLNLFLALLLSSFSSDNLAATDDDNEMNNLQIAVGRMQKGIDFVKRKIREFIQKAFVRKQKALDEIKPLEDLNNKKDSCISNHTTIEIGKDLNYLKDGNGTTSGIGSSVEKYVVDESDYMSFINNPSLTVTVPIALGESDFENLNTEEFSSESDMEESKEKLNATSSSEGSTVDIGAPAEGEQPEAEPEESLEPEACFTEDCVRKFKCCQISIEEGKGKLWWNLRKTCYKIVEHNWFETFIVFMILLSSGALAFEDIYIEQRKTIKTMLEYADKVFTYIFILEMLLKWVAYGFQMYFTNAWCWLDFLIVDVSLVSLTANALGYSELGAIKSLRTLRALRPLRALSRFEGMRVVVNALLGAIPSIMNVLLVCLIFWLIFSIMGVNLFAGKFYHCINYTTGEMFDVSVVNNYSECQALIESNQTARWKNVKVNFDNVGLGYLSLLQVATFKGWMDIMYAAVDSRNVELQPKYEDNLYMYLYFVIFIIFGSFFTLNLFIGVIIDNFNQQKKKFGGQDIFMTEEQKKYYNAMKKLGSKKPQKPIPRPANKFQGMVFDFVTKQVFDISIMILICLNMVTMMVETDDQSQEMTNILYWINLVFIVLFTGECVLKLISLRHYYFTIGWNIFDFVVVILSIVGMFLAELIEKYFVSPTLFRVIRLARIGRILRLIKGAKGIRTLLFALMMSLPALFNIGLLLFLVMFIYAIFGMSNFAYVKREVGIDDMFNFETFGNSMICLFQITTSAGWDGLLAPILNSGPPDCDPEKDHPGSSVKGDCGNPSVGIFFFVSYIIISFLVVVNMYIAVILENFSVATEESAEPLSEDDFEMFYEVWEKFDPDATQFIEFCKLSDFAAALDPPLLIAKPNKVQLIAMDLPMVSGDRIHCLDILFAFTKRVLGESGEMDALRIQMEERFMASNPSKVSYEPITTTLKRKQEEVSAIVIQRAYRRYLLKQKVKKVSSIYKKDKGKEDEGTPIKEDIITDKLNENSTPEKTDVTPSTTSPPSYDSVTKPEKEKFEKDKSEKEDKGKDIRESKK
Test [3] is described as follows: Inhibition of voltage-gated sodium channel in rat brain homogenate. In kind it is tissue-based. The method, boiled down:
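Radioligand displacement of [3H]batrachotoxin binding was measured in rat brain homogenates, and IC50 was derived.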

In general, Kd refers to the free concentration of one partner at which half of the binding sites on the other are occupied at equilibrium, for simple one-to-one binding. Read a low Kd as a tighter complex. As a reminder, the IC50 is the concentration that inhibits the measured activity by half. As for `CCCCC/N=c1\ccn(Cc2ccccc2)c2cc(Cl)ccc12`, the Kd in test [1] worked out at 2.2 nM. Moreover, the Bmax in the test filed under Rattus norvegicus turned out to be 5.4 pmol/mg. Further, the IC50 was 9 nM in test [2] and 8.1 nM in test [3].

(Values after ChEMBL document CHEMBL2417508, “Synthesis and evaluation of a 125I-labeled iminodihydroquinoline-derived tracer for imaging of voltage-gated sodium channels” (Bioorg Med Chem Lett, 2013).)
